# M1 ag parental – nonselective activator or artifact in parental CHO-K1 cells; AID 602248; Fluo-8 calcium fluorescence; scaled to maximal ATP response, vehicle zero; activation, % at 3 µM; hit rate 0.48% among 360,000; in the data active means activation above about 15%;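 further: untransfected CHO-K1 host cells lacking M1 receptor as counterscreen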
# CHO-K1 Ca PAM – nonselective activator or artifact in parental CHO-K1 calcium assay; ATP EC20, Fluo-8 calcium fluorescence; 0% at ATP EC20, 100% at ATP max; activation, % at 3 µM; hit rate 0.02% among 360,000; AID 602247;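 active means activation above the run cutoff, the mean activation of all test compounds plus 3 SD, cut at about 40% in these data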;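 further: peak over basal fluorescence ratio in a 140 s read after ATP addition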
# M5 antag – antagonists of human muscarinic M5 receptor (CHRM5); CHO-hM5 cells, Fluo-8 calcium fluorescence, ACh EC80; hit rate 0.59% among 360,000; inhibition, % at 3 µM;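 active means inhibition above a per-plate cutoff, the mean of that plate's test compounds plus 3 SD, cut at about 27% in these data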;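 further: 0% = acetylcholine EC80 with DMSO and 100% = DMSO without agonist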
# Target sequence (P08912 whole entry, looked up): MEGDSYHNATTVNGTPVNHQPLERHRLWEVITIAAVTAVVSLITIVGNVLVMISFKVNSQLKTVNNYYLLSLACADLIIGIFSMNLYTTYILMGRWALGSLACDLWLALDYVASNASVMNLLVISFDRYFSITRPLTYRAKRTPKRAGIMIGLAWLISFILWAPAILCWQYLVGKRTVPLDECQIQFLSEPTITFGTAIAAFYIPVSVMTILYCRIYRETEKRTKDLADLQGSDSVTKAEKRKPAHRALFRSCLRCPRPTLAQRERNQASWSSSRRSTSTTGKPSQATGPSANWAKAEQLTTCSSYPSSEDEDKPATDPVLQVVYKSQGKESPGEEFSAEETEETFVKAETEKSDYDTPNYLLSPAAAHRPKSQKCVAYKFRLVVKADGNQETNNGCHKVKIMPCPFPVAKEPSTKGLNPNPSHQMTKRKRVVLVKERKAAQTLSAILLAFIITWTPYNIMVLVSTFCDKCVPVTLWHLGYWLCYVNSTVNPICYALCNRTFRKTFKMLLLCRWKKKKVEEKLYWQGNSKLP
# CHO-K1 Ca antag – nonselective inhibitor or artifact in parental CHO-K1 cells; ATP-induced calcium, Fluo-8 fluorescence; inhibition, % at 3 µM; hit rate 0.6% among 360,000; AID 602250;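 active means inhibition above a per-plate cutoff, the plate's mean sample inhibition plus 3 SD, cut at about 24% in these data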;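 further: 0% = DMSO plus EC80 ATP and 100% = DMSO alone without ATP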
# CHRM5 agonist – agonists of human muscarinic M5 receptor (CHRM5); P08912; CHO-K1 hM5 cells, Fluo-8 calcium fluorescence; 0% DMSO wells, 100% maximal acetylcholine response; activation, % at 3 µM; hit rate 0.19% among 360,000; AID 624037;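 active means activation above the run's mean over test compounds plus 3 SD, cut at about 23% in these data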;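 further: signal is peak over basal fluorescence ratio across the kinetic read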
# CHRM5 PAM – potentiates acetylcholine response at human M5 receptor. CHO-K1 hM5, Fluo-8 calcium, ACh EC20 PAM; 0% = ACh EC20, 100% = ACh EC100. activation, % at 3 µM. hit rate 0.3% among 360,000;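 active means activation above the run cutoff, the mean activation of all test compounds plus 3 SD, cut at about 18% in these data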
#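 Probe or stimulus: acetylcholine, EC20 level; Assay system: human M5 receptor in CHO-K1 cells; Schedule: compound preincubation 140 s before EC20 acetylcholine addition; Technique: intracellular calcium via Fluo-8 fluorescence; Dosing: single-point, 3 µM nominal; Read-out basis: percent activation from peak-over-basal fluorescence ratio, scaled EC20-to-EC100 acetylcholine; Repeats: one well per compound, no replicates.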
# * = called active by the depositor. Hits are enriched below; roughly 1.7% of the tested compounds scored in any of these assays.
SMILES,M1 ag parental,CHO-K1 Ca PAM,M5 antag,CHO-K1 Ca antag,CHRM5 agonist,CHRM5 PAM
CCCc1cc(C(=O)Nc2cc(OC)ccc2OC)cs1,-0.7,-29.5,7.5,25.1*,-3.5,-7.3
CC(C)COc1ccc(C(=O)Nc2sc3c(c2C(=O)O)CC(C)(C)OC3)cc1,3.4,-9.5,34.1*,12.8,2.1,-18.2
COc1ccc(-c2csc(NC(C)=O)n2)cc1OC,-0.1,11.8,2.6,-6.4,-1.9,-2.3
C#Cc1ccc([C@H]2C=C(C(=O)NCc3ccccc3)O[C@@H](OCC)[C@@H]2CCCO)cc1,-0.3,15.7,34.3*,-17.8,-10.9,-39.9
O=C1C=C(NCc2ccncc2)CC(c2ccccc2)C1 (stereo unspecified),2.4,3.7,2.5,-4.8,-2.8,-6.2
O=C(NCCCl)Nc1ccc(Cl)c([N+](=O)[O-])c1,0.1,14.6,7.2,-6.8,0.2,2.6
COc1cc(O)c2c(=O)c3c(O)ccc(O)c3oc2c1,0.9,10.1,9.6,1.2,1.9,1.8
O=C(CO/N=C/c1ccc(OC(F)F)cc1)NC1CCCC1,0.2,12.0,6.8,-12.8,3.0,-3.1
CCCc1ncc(C(=O)c2ccc(OC)cc2)n1C,18.8*,15.4,-3.8,5.6,0.4,3.8
O=C(NCC1(N2CCCCC2)CCCCC1)c1ccc(NS(=O)(=O)c2ccccc2)cc1,1.1,-4.2,5.4,27.6*,-0.4,2.3
CCC(=O)c1cn(CC(=O)Nc2ccc(OC)cc2)c2ccccc12,3.2,9.4,9.5,-10.5,-4.3,-6.1
CC(C(=O)Nc1cccc([N+](=O)[O-])c1)N(c1ccccc1)S(C)(=O)=O (stereo unspecified),0.9,-1.2,-3.9,-21.6,-0.8,-1.6
COc1ccccc1-n1cc(-c2ccc(C)cc2)[nH]c1=S,-0.8,-9.8,-0.8,-5.7,-1.6,-3.7
Cc1ccc(-c2nnc(N3CCOCC3)c3ccccc23)cc1S(N)(=O)=O,-0.9,-10.4,-4.5,13.5,4.9,18.6*
CC(C)OC(=O)CSc1nc(C(C)C)nc2ccccc12,1.1,2.3,-5.3,-4.9,-1.4,-5.1
Cc1ccc2c(c1)N(CC(=O)NCCc1ccccc1)C(=O)c1cccnc1O2,0.8,8.8,4.3,1.5,2.5,-7.7
O=C(Oc1cccc(Nc2ncnc3ccccc23)c1)c1ccccc1Cl,8.4,0.6,44.8*,24.7*,0.9,-26.8
O=C1Nc2ccccc2Oc2cc([N+](=O)[O-])cc(Oc3ccccc3)c21,3.9,7.8,8.4,2.7,0.7,-13.5
CCOc1ccc(NC(=O)CCC(=O)NNC(=O)COc2ccc(C)cc2)cc1,2.9,8.4,30.1*,-1.7,-1.6,-16.2
CCC(C)Nc1c2c(nc3c(-c4ccccc4)c(C)nn13)CCC2 (stereo unspecified),11.7,23.1,-5.0,0.1,-5.8,3.7
O=C(/C=C/c1ccco1)N1CCN(S(=O)(=O)c2ccc(F)c(F)c2F)CC1,-0.3,-9.5,11.4,-5.8,-4.5,-4.9
COc1ccc(OC)c(NC(=O)Nc2ccc(Cl)cc2)c1,1.0,-11.8,20.1,8.1,0.8,-12.5
COc1ccc(CCNC(=O)C(=O)c2c(C)[nH]c3ccccc23)cc1,4.0,17.2,70.5*,-6.2,-8.6,-17.9
Cc1cc(C)c(N(CC(=O)NCc2ccccc2)C(=O)c2csnn2)c(C)c1,2.2,15.1,-14.0,-14.1,1.6,22.7*
Cc1ccc(O)c(CNc2cnc3ccccc3c2)c1,4.9,9.3,7.5,3.3,2.9,-3.8
SMILES,M1 ag parental,CHO-K1 Ca PAM,M5 antag,CHO-K1 Ca antag,CHRM5 agonist,CHRM5 PAM
COc1ccccc1S(=O)(=O)Nc1cc(S(=O)(=O)N2CCCCC2)ccc1N1CCOCC1,1.7,-12.2,-3.3,-7.8,-4.0,5.9
O=C(Cc1ccccc1F)c1ccc(O)cc1O,19.4*,5.9,-4.2,7.6,-2.2,5.3
CCOC(=O)C1CCCN(c2cc(=O)n(Cc3ccc(F)cc3)c(=O)[nH]2)C1 (stereo unspecified),0.4,1.7,-6.1,-0.6,23.9*,-2.6
O=C(Nc1ccc(Cl)c([N+](=O)[O-])c1)C(Sc1ccccc1)c1ccccc1 (stereo unspecified),10.2,9.9,29.7*,6.8,-0.2,-19.2
c1ccc(COc2ccc(Nc3ncnc4nc[nH]c34)cc2)cc1,1.4,-0.4,3.0,24.5*,15.1,-12.3
Fc1ccc2[nH]c3c(NCCN4CCOCC4)ncnc3c2c1,1.4,18.5,9.1,-16.1,-4.6,7.0
COc1ccc(C)cc1Nc1n[n+](-c2ccccc2)c(-c2c(OC)ccc3ccccc23)s1,16.3*,0.8,27.2*,16.2,-1.6,-30.7
O=C(NCC(c1cccs1)N1CCOCC1)c1ccccc1NS(=O)(=O)c1ccc(Cl)c([N+](=O)[O-])c1 (stereo unspecified),15.6*,-7.2,42.6*,22.2,7.1,-18.4
CCCS(=O)(=O)N1CCN(CC2CC3C=CC2C3)CC1 (stereo unspecified),0.8,23.1,-5.0,-17.5,-5.8,7.7
CN(C)c1ccc(/C=C2\SC(=S)N(Nc3ncc(C(F)(F)F)cc3Cl)C2=O)cc1,20.5*,5.8,31.2*,38.6*,12.4,-6.0
O=C(NNc1ccccc1[N+](=O)[O-])Nc1ccc(Cl)c(Cl)c1,13.3,6.3,28.9*,21.1,12.2,-17.7
OCCN1CCN(c2ncnc3c2ncn3[C@H]2CN(Cc3ccccc3)C[C@@H](CO)O2)CC1,0.4,8.0,1.9,-6.6,1.7,-2.3
CN(NC(=O)C(=O)NCc1ccco1)C(=O)Nc1ccc(Cl)cc1,9.7,-5.2,36.8*,26.5*,11.2,-20.5
COc1ccc(Cc2c(C3CCCCC3)nc3c4ccccc4ccn23)c(C)c1,0.7,12.7,8.7,-8.2,0.3,-4.2
Cc1ccc(S(=O)(=O)N2C[C@H]3C(=O)C[C@@H](c4ccccc4F)N(S(=O)(=O)c4ccc(C)cc4)[C@H]3C[C@H]2c2ccccc2F)cc1,-0.1,-4.8,-9.5,29.4*,2.0,14.0
COc1ccccc1Nc1nc2ccc(C)cc2cc1C#N,-0.3,-5.6,-1.3,24.7*,1.0,0.1
CC(C)(C)c1ccc(-n2ncc3c2CCCC3NC(=O)C2(C(N)=O)CC2)cc1 (stereo unspecified),12.8,6.2,27.9*,20.9,3.0,-12.6
O=C(COC(=O)c1ccc(O)cc1)Nc1ccccc1-c1ccccc1,7.2,-5.0,35.2*,10.9,2.2,-19.0
Cc1cc(C)n(C(=O)c2cccc([N+](=O)[O-])c2C)n1,0.0,-6.5,9.8,11.0,-4.0,-7.0
CN(C)C(=O)c1cc(C(=O)c2ccc(F)cc2F)c[nH]1,0.1,5.5,0.3,22.1,-4.8,3.1
Nc1ccc(N(CCO)CCO)cc1,0.6,5.2,6.8,100.2*,-3.0,-4.7
CC(C)NC(=O)c1cc(C2CCCCN2S(=O)(=O)c2ccc(F)cc2F)on1 (stereo unspecified),0.5,16.7,-7.8,-1.0,-2.8,5.3
NC(=S)NN=C(c1ccc(Br)cc1)C1CC1,1.1,8.1,14.0,-3.9,0.5,2.0
